The values that follow come from PMC4811700 (European journal of medicinal chemistry, 2016).

The target of one assay is Mcl-1 (Homo sapiens, UniProt Q07820). Briefly: Fluorescence polarization competition assay. As to conditions: for change in experimental free energy of binding to Mcl-1: relative to the preceding compound in the series 3b, 3a, 3bi, 3bl; for binding affinity to Mcl-1 in vitro: data not shown. Type of assay: binding. A general note: In fluorescence polarisation assays a small probe gives low polarisation when free and higher when bound to something large.

A further assay has as its target Mcl-1^172-327 (Homo sapiens, UniProt Q07820). Briefly: NMR 1H,15N-HSQC with 15N-labeled Mcl-1. Type of assay: binding. The conditions noted are these: 131 μM 15N-labeled Mcl-1, 182 μM compound. In a few lines:
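2D 1H,15N-fast HSQC collected at 25 °C, 800 MHz, with and without compound. Buffer: 20 mM HEPES pH 6.8, 50 mM NaCl, 3 mM DTT, 20% D2O, 5% d6-DMSO. Backbone amide shift changes monitored.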

Sequence of Mcl-1 (Q07820 172-327): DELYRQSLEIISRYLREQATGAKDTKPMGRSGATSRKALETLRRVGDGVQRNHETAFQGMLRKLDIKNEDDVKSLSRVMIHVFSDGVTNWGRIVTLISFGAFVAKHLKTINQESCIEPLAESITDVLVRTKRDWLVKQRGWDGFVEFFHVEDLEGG
Sequence of Mcl-1^172-327 (Q07820 172-327): as above

In the case of `Cc1cc(Oc2ccc(N(Cc3ccccc3)S(=O)(=O)c3cc(C(=O)O)c(O)c4ccccc34)cc2)cc(C)c1Cl` [Compound 3bl, 4-(N-Benzyl-N-(4-(4-chloro-3,5-dimethylphenoxy)phenyl)sulfamoyl)-1-hydroxy-2-naphthoic acid], the “change in experimental free energy of binding to Mcl-1” value at Mcl-1 was -0.8 kcal/mol. The same measure, in the same setting: for `Cc1cc(Oc2ccc(NS(=O)(=O)c3cc(C(=O)O)c(O)c4ccccc34)cc2)cc(C)c1Cl` [Compound 3bi, 4-(N-(4-(4-Chloro-3,5-dimethylphenoxy)phenyl)sulfamoyl)-1-hydroxy-2-naphthoic acid] the value was -1.9 kcal/mol. In the case of `CC(=O)OCOC(=O)c1cc(S(=O)(=O)N(CC(C)C)c2ccc(OC(C)C)cc2)c2ccccc2c1O` [Compound 14, Acetoxymethyl 1-hydroxy-4-(N-isobutyl-N-(4-isopropoxyphenyl)sulfamoyl)-2-naphthoate], the “binding affinity to Mcl-1 in vitro” value on Mcl-1 was “no binding affinity”.

Consider `O=C(O)c1cc(S(=O)(=O)Nc2ccc(Br)cc2)c2ccccc2c1O` [Compound 3a, 4-(N-(4-bromophenyl)sulfamoyl)-1-hydroxy-2-naphthoic acid], for which the “change in experimental free energy of binding to Mcl-1” value on Mcl-1 was -2.1 kcal/mol. `CC(C)CN(c1ccc(OC(C)C)cc1)S(=O)(=O)c1cc(C(=O)O)c(O)c2ccccc12` [Compound 3ba, 1-Hydroxy-4-(N-isobutyl-N-(4-isopropoxyphenyl)sulfamoyl)-2-naphthoic acid]: the “interaction with Mcl-1 by HSQC chemical shift perturbation” value on Mcl-1^172-327 is reported as “direct interaction”. As for `COc1c(C(=O)O)cc(S(=O)(=O)N(CC(C)C)c2ccc(Br)cc2)c2ccccc12` [Compound 12, 4-(N-(4-Bromophenyl)-N-isobutylsulfamoyl)-1-methoxy-2-naphthoic acid], the “fold reduction in Mcl-1 activity” value on Mcl-1 (methylation of hydroxyl group, relative to 3ca) was about 40 fold. On to `O=C(O)c1cc(S(=O)(=O)NCC2CCCCC2)c2ccccc2c1O` [Compound 3g, 4-(N-(Cyclohexylmethyl)sulfamoyl)-1-hydroxy-2-naphthoic acid], for which the “fold improvement in Mcl-1 inhibitory activity” value at Mcl-1 (relative to unsubstituted benzylic amine derivative 3c) was 8 fold.

`COC(=O)c1cc(S(=O)(=O)N(CC(C)C)c2ccc(OC(C)C)cc2)c2ccccc2c1O` [Compound 13, Methyl 1-hydroxy-4-(N-isobutyl-N-(4-isopropoxyphenyl)sulfamoyl)-2-naphthoate]: the “binding affinity to Mcl-1 in vitro” value at Mcl-1 is on record as “no binding affinity”.
